In ChEMBL document CHEMBL1124700, “1,4-Dihydronaphthoquinones, hydroindoloquinones, benzofurans, and benzothiophenes as inhibitors of 5-lipoxygenase. Synthesis and structure-activity studies” (J Med Chem, 1990):

Legend:
Rattus norvegicus [1] = species: Rattus norvegicus; experiment: In vitro inhibition of LTC4/D4 (leukotriene) production in rat peritoneal mononuclear cells.; type: functional, cell-based
Summary of the method: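 Rat peritoneal mononuclear cells challenged with calcium ionophore A23187 in presence of cysteine. Initial screen at 10 μg/mL, duplicate determinations, expressed as percent of control. IC50 from follow-up testing, interpolated from log dose–response plot. LTC4/D4 measured by guinea pig ileum bioassay (atropinized, mepyramine-treated) or, later, LTC4-selective radioimmunoassay.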

[2] = target: T1, Polyunsaturated fatty acid 5-lipoxygenase (Rattus norvegicus) (UniProt P12527); experiment: Ex vivo inhibition of LTB4 production in rat blood following 50 mg/kg p.o.; type: functional, organism-based; set-up: dose 50 mg/kg; settings: at 50 mg/kg
T1 sequence (whole entry): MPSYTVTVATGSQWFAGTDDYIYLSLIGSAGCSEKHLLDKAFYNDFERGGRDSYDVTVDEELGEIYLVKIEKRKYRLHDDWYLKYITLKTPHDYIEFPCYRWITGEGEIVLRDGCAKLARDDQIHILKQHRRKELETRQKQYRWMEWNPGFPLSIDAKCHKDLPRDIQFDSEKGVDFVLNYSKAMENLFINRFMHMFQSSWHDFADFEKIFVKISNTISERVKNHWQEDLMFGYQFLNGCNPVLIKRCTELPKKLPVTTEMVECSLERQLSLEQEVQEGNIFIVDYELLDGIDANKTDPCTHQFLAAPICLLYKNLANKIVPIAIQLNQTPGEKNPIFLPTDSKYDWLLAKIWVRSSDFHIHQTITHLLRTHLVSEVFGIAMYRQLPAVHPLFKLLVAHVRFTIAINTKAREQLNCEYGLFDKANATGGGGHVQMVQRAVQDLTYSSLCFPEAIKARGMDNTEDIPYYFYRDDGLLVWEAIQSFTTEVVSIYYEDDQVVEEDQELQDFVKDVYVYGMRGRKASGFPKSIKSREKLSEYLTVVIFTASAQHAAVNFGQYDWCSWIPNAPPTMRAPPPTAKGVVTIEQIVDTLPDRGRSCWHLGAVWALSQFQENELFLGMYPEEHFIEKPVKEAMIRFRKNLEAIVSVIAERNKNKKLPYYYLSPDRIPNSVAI
Summary of the method: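 Male Sprague-Dawley rats (225–275 g), fasted 18 h, given test compound orally at 50 mg/kg; controls got vehicle; five rats per compound. At 2 h, anesthetized; heparinized blood from vena cava. Blood (1.0 mL) stimulated with A23187 (30 μM), 30 min, 37 °C; plasma LTB4 by radioimmunoassay. Percent inhibition from mean treated vs mean control; Wilcoxon rank sum.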

Rattus norvegicus [3] = species: Rattus norvegicus; experiment: Ex vivo inhibition of LTB4 production was determined; type: functional, organism-based
Summary of the method: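 Male Sprague-Dawley rats (225–275 g), fasted 18 h, given 50 mg/kg orally in 1.0 mL solution; controls received 1.0 mL vehicle; five rats per compound. Heparinized vena cava blood taken 2 h post-dose under anesthesia; 1.0 mL stimulated with A23187 (30 μM) 30 min at 37 °C. Plasma LTB4 by radioimmunoassay; percent inhibition from group mean vs control mean; Wilcoxon rank sum statistics.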

[4] = Rattus norvegicus, read-out: IC50

| IC50 (Rattus norvegicus [1]; [4]) [nM] | SMILES | further results |
| --- | --- | --- |
| 2200 | COc1cc(-c2ccccc2)c(O)c2ccoc12 |  |
| 8920 | CCCCCc1c(C(=O)OCC)c(OC(C)=O)c2ccccc2c1OC |  |
| 1250 | COc1c(C)c(-c2ccccc2)c(O)c2ccoc12 |  |
|  | C=Cc1c(OCC)c(OC)c2ccccc2c1OC | IC50 (Rattus norvegicus [1]): Not Active |
| 23500 | CCCCC1=CC(=O)c2sccc2C1=O |  |
| 86000 | CCOc1c(C(C)O)c(OC)c2ccccc2c1OC (stereo unspecified) |  |
| 2050 | CCCCC1=CC(=O)c2occc2C1=O |  |
| 1150 | CCCCc1c(CCCC)c(OC)c2occc2c1O |  |
| 11900 | CCCCc1cc(OC)c2c(C)cc(C)c(C)c2c1OC(C)=O | inhibition [2]: 35.4% |
| 440 | CCCCc1cc(OC)c2ccccc2c1OC(C)=O [BUNAPROLAST] | inhibition [2]: 61.1% |
| 940 | CCCCCc1c(C(=O)OCC)c(OC)c2ccccc2c1OC(C)=O |  |
| 15700 | CCc1c(CC)c(OC(C)=O)c2c(C)c(C)cc(C)c2c1OC | inhibition [2]: 14.7% |
| 260 | CCCCc1cc(OC)c2c(OC)cccc2c1OC(C)=O | inhibition [2]: 17.5% |
| 200 | CCCCc1c(C)c(OC)c2ccccc2c1OC(C)=O |  |
| 5810 | CCOC(=O)c1c(-c2ccccc2)c(OC(C)=O)c2ccccc2c1OC |  |
| 760 | CCCCc1c(C)c(OC(C)=O)c2ccn(C)c2c1OC |  |
| 3860 | COc1cc(-c2ccccc2)c(OC(C)=O)c2ccn(C)c12 |  |
| 2030 | CCc1c(CC)c(OC)c2c(ccn2C)c1OC(C)=O |  |
| 760 | CCCCc1c(C)c(OC)c2c(ccn2C)c1OC(C)=O |  |
| 7350 | CCCCc1cc(OC)c2c(C)ccc(C)c2c1OC(C)=O | inhibition [2]: 19.1% |
| 3760 | CCOC(=O)c1c(CC)c(OC)c2ccccc2c1OC(C)=O |  |
| 990 | CCCCc1c(CC)c(OC)c2ccccc2c1OC(C)=O |  |
| 11000 | COc1c(-c2ccccc2)c(-c2ccccc2)c(OC(C)=O)c2ccccc12 |  |
| 37300 | CCc1c(CC)c(OC(C)=O)c2c(C)c(C)c(C)c(C)c2c1OC | inhibition [2]: -4.9% |
| 1160 | CCOC(=O)c1c(CC)c(OC(C)=O)c2ccccc2c1OC |  |
| 460 | CCCCc1cc(OC)c2sccc2c1OC(C)=O |  |

| IC50 (Rattus norvegicus [1]; [4]) [nM] | SMILES | further results |
| --- | --- | --- |
| 40900 | CCCCc1cc(OC)c2ccccc2c1OC |  |
|  | COc1c(-c2ccccc2)c(-c2ccccc2)c(OC(C)=O)c2ccn(C)c12 | IC50 (Rattus norvegicus [1]): Not Active |
| 1130 | CCCCc1c(CC)c(OC(C)=O)c2ccccc2c1OC |  |
| 6020 | CCCCc1c(CCCC)c(OC(C)=O)c2ccccc2c1OC | inhibition [2]: 29.2% |
| 830 | CCc1c(CC)c(OC)c2c(C)cccc2c1OC(C)=O | inhibition [2]: 40.6% |
| 400 | CCc1c(CC)c(OC(C)=O)c2ccccc2c1OC | inhibition [2]: 74.8% |
| 13000 | CCc1c(CC)c(OC(C)=O)c2c(C)ccc(C)c2c1OC | inhibition [2]: 50.6% |
| 480 | CCCCc1ccc2c(OC(C)=O)c(CCCC)cc(OC)c2c1 | inhibition [2]: 19.2% |
| 2240 | CCCCC1=CC(=O)c2ccccc2C1=O |  |
| 110 | CCCCc1cc(OC)c2occc2c1OC(C)=O |  |
| 4390 | COc1c(-c2ccccc2)c(-c2ccccc2)c(O)c2ccoc12 |  |
| 11900 | CCCCc1cc(OC)c2occc2c1O |  |
|  | O=C1C=CC(=O)c2ccccc21 | IC50 (Rattus norvegicus [3]): < 20 µM |
| 720 | CCCCc1cc(OC)c2c(ccn2C)c1OC(C)=O |  |
| 44000 | CCCCc1cc(OC)c2c(C)c(C)c(C)c(C)c2c1OC(C)=O | inhibition [2]: 41.2% |
| 1050 | CCCCc1cc(OC)c2sccc2c1O |  |
| 940 | CCCCc1ccc2c(OC(C)=O)c(CC)c(CC)c(OC)c2c1 | inhibition [2]: 17% |
| 14100 | CCCCc1cccc2c(OC)c(CC)c(CC)c(OC(C)=O)c12 | inhibition [2]: 30.5% |
| 23900 | CCOc1c(C(C)O[Si](C)(C)C(C)(C)C)c(OC(C)=O)c2ccccc2c1OC (stereo unspecified) |  |
| 1380 | CCCCc1cc(OC)c2ccc(OC)cc2c1OC(C)=O |  |
| 1430 | CCCc1c(CCC)c(OC(C)=O)c2ccccc2c1OC |  |
| 620 | CCCCc1cc(OC)c2c(C)cccc2c1OC(C)=O | inhibition [2]: 31.8% |
| 890 | CCc1c(CC)c(OC)c2c(OC)cccc2c1OC(C)=O |  |
| 690 | CCc1c(CC)c(OC(C)=O)c2cc(OC)ccc2c1OC |  |
| 1470 | CCCCc1cc(OC)c2ccccc2c1O |  |
